# From ChEMBL document CHEMBL3797085, “Structure-Based Design and Synthesis of Novel Inhibitors Targeting HDAC8 from Schistosoma mansoni for the Treatment of Schistosomiasis” (J Med Chem, 2016)
# Active and inactive are the calls of the source. The calls are words filed in the database; no cut-off is given here.
# Tests used:
# [1] = system: Schistosoma mansoni; test: Antiparasitic activity against schistosomula stage of Schistosoma mansoni assessed as parasite viability at 20 uM after 48 hrs by Alamar Blue assay relative to control; format: functional
# Summary of the method: (§1)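 Mechanically transformed S. mansoni schistosomula, 100 per well, in Medium 199 with 10% FCS, penicillin, streptomycin and rifampicin, held 3 h at 37°C/5% CO2 before use. […] Resazurin added at 48 h; fluorescence (ex 530/em 590 nm) read 24 h later, corrected for drug-medium background. Ethanol-killed larvae as dead control. Triplicate wells, two biological replicates.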
# [2] = target: T1, Protein deacetylase HDAC6 (Homo sapiens, UniProt Q9UBN7); test: Inhibition of recombinant human HDAC6 using Cbz-(Ac)Lys-AMC as substrate preincubated for 90 mins followed by trypsin addition measured after 20 mins by fluorescence assay; settings: read-out: IC50
# T1 sequence (Q9UBN7 whole entry): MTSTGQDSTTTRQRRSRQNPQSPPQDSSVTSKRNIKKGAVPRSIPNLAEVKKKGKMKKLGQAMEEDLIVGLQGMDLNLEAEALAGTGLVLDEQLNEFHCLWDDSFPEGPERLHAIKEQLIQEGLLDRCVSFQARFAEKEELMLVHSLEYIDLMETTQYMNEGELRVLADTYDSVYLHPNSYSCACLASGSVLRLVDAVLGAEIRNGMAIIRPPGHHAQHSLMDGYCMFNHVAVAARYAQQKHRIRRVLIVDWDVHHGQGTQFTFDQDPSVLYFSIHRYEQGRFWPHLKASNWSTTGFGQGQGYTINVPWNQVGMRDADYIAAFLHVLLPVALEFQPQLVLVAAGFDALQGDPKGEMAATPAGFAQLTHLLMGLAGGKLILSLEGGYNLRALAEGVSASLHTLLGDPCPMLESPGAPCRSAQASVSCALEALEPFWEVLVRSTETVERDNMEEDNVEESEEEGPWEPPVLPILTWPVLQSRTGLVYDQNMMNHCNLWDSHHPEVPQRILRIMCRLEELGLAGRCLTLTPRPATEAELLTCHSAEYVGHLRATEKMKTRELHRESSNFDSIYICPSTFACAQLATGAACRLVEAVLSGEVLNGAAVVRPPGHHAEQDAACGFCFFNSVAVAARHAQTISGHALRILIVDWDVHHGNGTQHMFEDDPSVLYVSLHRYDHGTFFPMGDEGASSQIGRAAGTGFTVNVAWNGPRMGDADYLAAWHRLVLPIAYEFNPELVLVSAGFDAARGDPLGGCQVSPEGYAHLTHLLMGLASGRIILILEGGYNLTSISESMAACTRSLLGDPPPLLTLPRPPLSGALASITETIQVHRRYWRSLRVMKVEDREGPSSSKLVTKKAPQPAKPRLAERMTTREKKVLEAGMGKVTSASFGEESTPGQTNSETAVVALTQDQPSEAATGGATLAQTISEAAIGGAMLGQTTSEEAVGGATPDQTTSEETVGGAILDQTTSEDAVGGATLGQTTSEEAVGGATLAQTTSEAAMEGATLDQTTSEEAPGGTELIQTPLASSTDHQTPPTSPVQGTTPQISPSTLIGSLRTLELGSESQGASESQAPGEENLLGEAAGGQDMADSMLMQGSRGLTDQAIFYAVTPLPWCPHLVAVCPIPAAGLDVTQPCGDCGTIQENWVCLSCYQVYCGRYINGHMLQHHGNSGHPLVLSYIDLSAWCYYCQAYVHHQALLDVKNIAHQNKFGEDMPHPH
# [3] = system: Schistosoma mansoni; test: Antiparasitic activity against schistosomula stage of Schistosoma mansoni assessed as parasite viability at 10 uM after 48 hrs by Alamar Blue assay relative to control; format: functional; summary of the method: as §1
# [4] = target: T2, Histone deacetylase 1 (Homo sapiens, UniProt Q13547); test: Inhibition of recombinant human HDAC1 using Cbz-(Ac)Lys-AMC as substrate preincubated for 90 mins followed by trypsin addition measured after 20 mins by fluorescence assay; settings: read-out: IC50
# [5] = Cytotoxicity against HEK293 cells assessed as cell viability at 50 uM after 24 hrs by Alamar Blue assay relative to control; format: cell-based; settings: human, read-out: Activity
# Summary of the method: (§2)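 AlamarBlue added after 24 h, incubated a further 21 h; resorufin fluorescence ex 560/em 590 nm. Triplicates; viability relative to untreated cells; daunorubicin positive control.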
# [6] = target: T3, Histone deacetylase 8 (Schistosoma mansoni, UniProt A5H660); test: Inhibition of recombinant Schistosoma mansoni HDAC8 expressed in Escherichia coli using Fluor de Lys as substrate preincubated for 90 mins followed by BML-KI176 addition measured after 45 mins by fluorescence assay; settings: read-out: IC50
# T3 sequence (A5H660 whole entry): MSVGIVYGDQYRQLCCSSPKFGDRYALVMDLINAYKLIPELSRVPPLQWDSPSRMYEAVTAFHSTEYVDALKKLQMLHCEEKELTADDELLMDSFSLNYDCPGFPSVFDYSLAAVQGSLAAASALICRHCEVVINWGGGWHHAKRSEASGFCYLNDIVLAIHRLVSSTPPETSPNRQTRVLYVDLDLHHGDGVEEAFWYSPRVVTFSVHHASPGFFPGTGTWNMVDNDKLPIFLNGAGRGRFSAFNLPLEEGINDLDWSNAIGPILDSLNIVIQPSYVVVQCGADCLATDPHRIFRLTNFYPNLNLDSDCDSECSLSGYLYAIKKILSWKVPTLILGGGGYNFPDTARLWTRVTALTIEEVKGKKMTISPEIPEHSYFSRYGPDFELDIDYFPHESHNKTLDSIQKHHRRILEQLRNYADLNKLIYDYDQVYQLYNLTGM
# Summary of the method: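 smHDAC8 produced in E. coli. Fluor de Lys kit: compound, Fluor de Lys-HDAC8 substrate (50 µM) and enzyme incubated 90 min at 37°C, then Developer II for 45 min at 30°C. Reaction stopped with trichostatin A (2 µM). Fluorescence read at ex 390/em 460 nm. IC50 given as mean ± S.E.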
# [7] = target: T4, Histone deacetylase 8 (Homo sapiens, UniProt Q9BY41); test: Inhibition of recombinant human HDAC8 using Fluor de Lys as substrate preincubated for 90 mins followed by BML-KI176 addition measured after 45 mins by fluorescence assay; settings: read-out: IC50
# T4 sequence (Q9BY41 whole entry): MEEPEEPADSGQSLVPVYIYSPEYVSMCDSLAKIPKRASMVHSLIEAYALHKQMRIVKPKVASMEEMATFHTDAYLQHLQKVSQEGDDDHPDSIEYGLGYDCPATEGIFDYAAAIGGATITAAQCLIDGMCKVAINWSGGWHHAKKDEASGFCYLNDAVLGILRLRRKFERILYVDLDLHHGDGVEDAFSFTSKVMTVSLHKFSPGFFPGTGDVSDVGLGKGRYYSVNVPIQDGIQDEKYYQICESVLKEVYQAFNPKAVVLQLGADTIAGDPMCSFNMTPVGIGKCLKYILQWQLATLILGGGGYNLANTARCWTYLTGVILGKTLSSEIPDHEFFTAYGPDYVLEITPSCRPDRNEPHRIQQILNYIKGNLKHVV
# [8] = system: Schistosoma mansoni; test: Antiparasitic activity against schistosomula stage of Schistosoma mansoni assessed as parasite viability after 48 hrs by Alamar Blue assay; format: functional, organism-based; summary of the method: as §1
# [9] = target: T2, Histone deacetylase 1; test: Inhibition of recombinant human HDAC1 using Cbz-(Ac)Lys-AMC as substrate at 10 uM preincubated for 90 mins followed by trypsin addition measured after 20 mins by fluorescence assay relative to control
# [10] = system: HEK293; test: Cytotoxicity against HEK293 cells assessed as cell viability after 24 hrs by Alamar Blue assay; format: cell-based; settings: Homo sapiens, HEK293, 24 h; summary of the method: as §2
# [11] = system: Schistosoma mansoni; test: Antiparasitic activity against adult Schistosoma mansoni assessed as reduction in egg lying at 20 uM after 5 days by microscopy relative to control; format: functional; design: scale not given: the % may be the effect or the level left
# Summary of the method: (§3)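 Adult worm pairs perfused from infected hamsters; ten pairs per well in 2 mL M199 (pH 7.4, 10 mM HEPES, supplemented as for schistosomula), 37°C, 5% CO2. Cultured 5 days before adding inhibitors in DMSO; medium and inhibitor refreshed daily. Eggs in recovered, centrifuged medium counted by microscopy. Two biological replicates in triplicate.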
# [12] = system: Schistosoma mansoni; test: Antiparasitic activity against adult Schistosoma mansoni assessed as separation of male and female worm pairs at 20 uM after 5 days by microscopy relative to control; format: functional
# Summary of the method: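 Hamster-perfused worm pairs, ten per well in 2 mL buffered supplemented M199 (10 mM HEPES, pH 7.4), 37°C, 5% CO2, pre-cultured 5 days, then inhibitor in DMSO at 10 or 20 µM; medium and compound renewed daily. Pairs still coupled counted daily by microscopy for up to 5 days. Two biological replicates in triplicate.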
# [13] = system: Schistosoma mansoni; test: Antiparasitic activity against schistosomula stage of Schistosoma mansoni assessed as parasite viability at 10 to 20 uM after 5 days by microscopy relative to control; format: functional, organism-based
# Summary of the method: (§4)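 Microscopy viability: 2,000 schistosomula per well in M199 (10 mM HEPES, pH 7.4, supplemented), 37°C, 5% CO2; inhibitor at 10 or 20 µM in DMSO, medium refreshed daily, up to 5 days. Dead larvae scored by granular appearance, tegumental defects and lack of motility; ≥300 larvae per time point; % viable larvae. Three biological replicates in duplicate.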
# [14] = system: Schistosoma mansoni; test: Antiparasitic activity against schistosomula stage of Schistosoma mansoni assessed as parasite viability at 10 uM measured within 2 days by microscopy; format: functional, organism-based; summary of the method: as §4
# [15] = system: Schistosoma mansoni; test: Antiparasitic activity against schistosomula stage of Schistosoma mansoni assessed as parasite viability at 20 uM after 1 to 2 days by microscopy; format: functional, organism-based; summary of the method: as §4
# [16] = system: Schistosoma mansoni; test: Antiparasitic activity against adult Schistosoma mansoni assessed as reduction in egg lying at 10 uM after 5 days by microscopy relative to control; format: functional, organism-based; summary of the method: as §3
# T2 sequence (Q13547 whole entry): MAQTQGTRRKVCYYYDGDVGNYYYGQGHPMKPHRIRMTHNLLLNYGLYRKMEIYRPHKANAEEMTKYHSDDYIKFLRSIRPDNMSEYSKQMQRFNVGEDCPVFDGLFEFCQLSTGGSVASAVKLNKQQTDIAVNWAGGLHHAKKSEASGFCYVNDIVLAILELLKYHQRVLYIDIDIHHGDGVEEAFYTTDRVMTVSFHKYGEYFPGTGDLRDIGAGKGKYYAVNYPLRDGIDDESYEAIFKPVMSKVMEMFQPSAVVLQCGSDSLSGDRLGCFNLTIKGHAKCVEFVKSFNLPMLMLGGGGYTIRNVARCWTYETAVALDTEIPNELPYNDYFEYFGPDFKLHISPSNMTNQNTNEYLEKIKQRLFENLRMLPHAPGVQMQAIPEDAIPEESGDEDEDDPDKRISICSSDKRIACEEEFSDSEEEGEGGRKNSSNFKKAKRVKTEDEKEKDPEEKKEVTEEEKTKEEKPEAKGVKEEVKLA
Structure (SMILES),Activity [1] [%],IC50 [2] [nM],Activity [3] [%],IC50 [4] [µM],"viability at 24 h, 50 µM [5] [%]",IC50 [6] [nM],IC50 [7] [nM],Activity [8],inhibition [9] [%],IC50 [10] [µM],Activity [11] [%],Activity [12] [%],Activity [13],Activity [14],Activity [15],Activity [16],EC50 [8] [µM]
CCOc1ccc(C(=O)NO)cc1NC(=O)c1ccc(-c2ccccc2)cc1,35.8,600,77.9,2.08,80.3,92,149,Dose-dependent effect,,,,,,,,,
O=C(NO)c1cccc(NCc2ccccc2)c1,,,,,,1080,143,,41.4,,,,,,,,
CN(C)c1cccc(C(=O)NO)c1,,,92.6,,92.7,1580,70.2,,37.4,,,,,,,,
COc1ccc(C(=O)NO)cc1NC(=O)c1ccc(-c2ccccc2)cc1,33.4,,64.8,,12.3,,,Dose-dependent effect,,199,80,90,inactive,Active,Active,Active,16.1
O=C(NO)c1ccc(Cl)c(NC(=O)c2cccc(OCc3ccccc3)c2)c1,68.6,1500,73.8,9.4,74.4,378,214,,,,,,,,,,
O=C(NO)c1ccc(Br)c(NC(=O)c2ccccc2)c1,63.1,150,70.8,7.4,64.3,150,191,,,,,,,,,,
